# According to ChEMBL document CHEMBL3124867, “Hepatitis C replication inhibitors that target the viral NS4B protein” (J Med Chem, 2014):
# Experiments:
# Hepatitis C virus [1] = assay: Antiviral activity against Hepatitis C virus genotype 1a infected in human HuH7 cells after 48 hrs by luciferase reporter gene assay; assay type: functional, organism-based, Hepacivirus hominis; settings: subtype 1a, Huh-7, 48 h
# [2] = Clearance in CD rat at 1 mg/kg, iv by LC/MS/MS analysis; assay type: ADME, organism-based; design: dose 1 mg/kg, route intravenous; settings: in vivo
# In short: (§1)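 Intravenous dose of 1 mg/kg in DMSO/20% HP-β-CD (10:90) (n = 4). Clearance, Vdss and t1/2 were derived from the plasma concentration–time profiles.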
# Hepatitis C virus [3] = assay: Antiviral activity against Hepatitis C virus genotype 1b infected in human HuH7 cells after 48 hrs by luciferase reporter gene assay; assay type: functional, organism-based, Hepacivirus hominis; settings: Huh-7, 48 h
# Hepatitis C virus [4] = assay: Antiviral activity against Hepatitis C virus genotype 1b expressing NS4B H94N mutant infected in human HuH7 cells after 48 hrs by luciferase reporter gene assay; assay type: functional, organism-based, Hepacivirus hominis; settings: Huh-7, 48 h
# Hepatocyte [5] = assay: Drug metabolism in human hepatocytes assessed as oxidation of the terminal bicyclohexane substituent at 10 uM by LC/MS/MS analysis; assay type: ADME, cell-based
# [6] = Lipophilicity, log D of the compound by chromatographic analysis; assay type: physicochemical
# In short: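 Lipophilicity was measured chromatographically and reported as ChromLogD; ≥6 replicates.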
# Hepatocyte [7] = assay: Drug metabolism in rat hepatocytes assessed as oxidation of the terminal bicyclohexane substituent at 10 uM by LC/MS/MS analysis; assay type: ADME, cell-based
# Hepatitis C virus [8] = assay: Antiviral activity against Hepatitis C virus genotype 1b expressing NS4B V105M mutant infected in human HuH7 cells after 48 hrs by luciferase reporter gene assay; assay type: functional, organism-based, Hepacivirus hominis; settings: Huh-7, 48 h
# [9] = Displacement of [3H]-3-(1-(3-chloro-6-isopropyl-8-(trifluoromethyl)imidazo[1,2-a]pyridine-2-carbonyl)piperidin-4-yl)oxazolidin-2-one from HCV genotype 1b C-terminal His-tagged NS4B (1 to 261 aa) expressed in baculovirus infected SF9 cells after overnight incubation; design: species or system Hepatitis C virus subtype 1b
# [10] = Clearance in beagle dog at 1 mg/kg, iv by LC/MS/MS analysis; assay type: ADME, organism-based, Canis lupus familiaris; design: dose 1 mg/kg, route intravenous; settings: in vivo; in short: as §1
# [11] = Half life in cynomolgus monkey at 1 mg/kg, iv by LC/MS/MS analysis; assay type: ADME, organism-based, Macaca fascicularis; design: dose 1 mg/kg, route intravenous; settings: in vivo; in short: as §1
# Cytochrome P450 1A2 = molecular target: T1, Cytochrome P450 1A2 (Homo sapiens, UniProt P05177); assay: Inhibition of CYP1A2 in human liver microsomes after 10 mins by LC/MS/MS analysis; assay type: ADME
# T1 sequence (P05177 whole entry): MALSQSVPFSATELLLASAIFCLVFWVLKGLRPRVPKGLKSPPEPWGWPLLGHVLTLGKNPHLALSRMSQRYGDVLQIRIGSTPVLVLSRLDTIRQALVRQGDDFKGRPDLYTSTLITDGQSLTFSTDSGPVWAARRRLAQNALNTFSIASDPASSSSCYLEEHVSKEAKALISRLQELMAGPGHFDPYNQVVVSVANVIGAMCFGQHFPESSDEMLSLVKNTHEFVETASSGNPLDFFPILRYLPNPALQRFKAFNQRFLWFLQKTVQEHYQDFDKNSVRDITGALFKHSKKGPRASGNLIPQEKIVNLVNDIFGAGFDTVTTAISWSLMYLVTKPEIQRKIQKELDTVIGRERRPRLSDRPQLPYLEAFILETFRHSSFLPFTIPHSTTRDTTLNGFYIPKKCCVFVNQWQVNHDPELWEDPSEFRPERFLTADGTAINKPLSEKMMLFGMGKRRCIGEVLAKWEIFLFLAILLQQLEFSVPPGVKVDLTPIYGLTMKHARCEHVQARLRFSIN
# In short: (§2)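 Cytochrome P450 isozymes 3A4, 1A2, 2C9, 2C19 and 2D6 were tested for inhibition up to 20 μM, with IC50 reported.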
# [12] = Plasma protein binding in CD rat at 5 uM after 4 hrs by rapid equilibrium dialysis method; assay type: ADME, cell-free; settings: read-out: PPB (converted)
# [13] = Plasma protein binding in human at 5 uM after 4 hrs by rapid equilibrium dialysis method; assay type: ADME, cell-free; settings: read-out: PPB (converted)
# Cytochrome P450 2D6 = Cytochrome P450 2D6 (Homo sapiens, UniProt P10635); assay: Inhibition of CYP2D6 in human liver microsomes after 10 mins by LC/MS/MS analysis; assay type: ADME; in short: as §2
# [14] = Volume of distribution at steady state in CD-1 mouse at 1 mg/kg, iv by LC/MS/MS analysis; assay type: ADME, organism-based; design: dose 1 mg/kg, route intravenous; settings: in vivo, read-out: Vdss; in short: as §1
# [15] = Plasma protein binding in cynomolgus monkey at 5 uM after 4 hrs by rapid equilibrium dialysis method; assay type: ADME, cell-free, Macaca fascicularis; settings: read-out: PPB (converted)
# [16] = AUC (0 to infinity) in beagle dog at 5 mg/kg, po by LC/MS/MS analysis; assay type: ADME, organism-based, Canis lupus familiaris; design: time infinity, dose 5 mg/kg, route oral; settings: plasma
# In short: (§3)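 Oral dose of 5 mg/kg in DMSO/20% HP-β-CD (10:90), with a matching iv group for bioavailability. Plasma concentration–time profiles gave AUC0−∞ and F.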
# Liver microsome [17] = assay: Drug metabolism in human liver microsomes assessed as generation of reactive metabolites at 10 uM after 30 mins by glutathione-trapping assay; assay type: ADME; settings: 0.5 h
# In short: (§4)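 Rat and human liver microsomes were incubated with compound, and a glutathione-trapping assay was used to detect reactive metabolites.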
# [18] = Half life in beagle dog at 1 mg/kg, iv by LC/MS/MS analysis; assay type: ADME, organism-based, Canis lupus familiaris; design: dose 1 mg/kg, route intravenous; settings: in vivo; in short: as §1
# [19] = Volume of distribution at steady state in cynomolgus monkey at 1 mg/kg, iv by LC/MS/MS analysis; assay type: ADME, organism-based, Macaca fascicularis; design: dose 1 mg/kg, route intravenous; settings: in vivo, read-out: Vdss; in short: as §1
# [20] = Clearance in cynomolgus monkey at 1 mg/kg, iv by LC/MS/MS analysis; assay type: ADME, organism-based, Macaca fascicularis; design: dose 1 mg/kg, route intravenous; settings: in vivo; in short: as §1
# [21] = AUC (0 to infinity) in CD-1 mouse at 5 mg/kg, po by LC/MS/MS analysis; assay type: ADME, organism-based; design: time infinity, dose 5 mg/kg, route oral; settings: plasma; in short: as §3
# [22] = Aqueous solubility in fasted state simulated intestinal fluid at pH 6.5 by LC/UV analysis; assay type: physicochemical
# [23] = Plasma protein binding in beagle dog at 5 uM after 4 hrs by rapid equilibrium dialysis method; assay type: ADME, cell-free, Canis lupus familiaris; settings: read-out: PPB (converted)
# Cytochrome P450 2C19 = Cytochrome P450 2C19 (Homo sapiens, UniProt P33261); assay: Inhibition of CYP2C19 in human liver microsomes after 10 mins by LC/MS/MS analysis; assay type: ADME; in short: as §2
# [24] = AUC (0 to infinity) in cynomolgus monkey at 5 mg/kg, po by LC/MS/MS analysis; assay type: ADME, organism-based, Macaca fascicularis; design: time infinity, dose 5 mg/kg, route oral; settings: plasma; in short: as §3
# Liver microsome [25] = assay: Drug metabolism in rat liver microsomes assessed as generation of reactive metabolites at 10 uM after 30 mins by glutathione-trapping assay; assay type: ADME; settings: 0.5 h; in short: as §4
# [26] = Plasma protein binding in CD-1 mouse at 5 uM after 4 hrs by rapid equilibrium dialysis method; assay type: ADME, cell-free; settings: read-out: PPB (converted)
# Cytochrome P450 3A4 = Cytochrome P450 3A4 (Homo sapiens, UniProt P08684); assay: Inhibition of CYP3A4 in human liver microsomes after 7 mins by LC/MS/MS analysis; assay type: ADME; in short: as §2
# [27] = Oral bioavailability in cynomolgus monkey at 5 mg/kg by LC/MS/MS analysis; assay type: ADME, organism-based, Macaca fascicularis; settings: in vivo; in short: as §3
# Cytochrome P450 2C9 = Cytochrome P450 2C9 (Homo sapiens, UniProt P11712); assay: Inhibition of CYP2C9 in human liver microsomes after 10 mins by LC/MS/MS analysis; assay type: ADME; in short: as §2
# [28] = AUC (0 to infinity) in CD rat at 5 mg/kg, po by LC/MS/MS analysis; assay type: ADME, organism-based; design: time infinity, dose 5 mg/kg, route oral; settings: plasma; in short: as §3
# [29] = Oral bioavailability in beagle dog at 5 mg/kg by LC/MS/MS analysis; assay type: ADME, organism-based, Canis lupus familiaris; settings: in vivo; in short: as §3
# [30] = Half life in CD-1 mouse at 1 mg/kg, iv by LC/MS/MS analysis; assay type: ADME, organism-based; design: dose 1 mg/kg, route intravenous; settings: in vivo; in short: as §1
# [31] = Oral bioavailability in CD-1 mouse at 5 mg/kg by LC/MS/MS analysis; assay type: ADME, organism-based; settings: in vivo; in short: as §3
# [32] = Half life in CD rat at 1 mg/kg, iv by LC/MS/MS analysis; assay type: ADME, organism-based; design: dose 1 mg/kg, route intravenous; settings: in vivo; in short: as §1
# [33] = Volume of distribution at steady state in beagle dog at 1 mg/kg, iv by LC/MS/MS analysis; assay type: ADME, organism-based, Canis lupus familiaris; design: dose 1 mg/kg, route intravenous; settings: in vivo, read-out: Vdss; in short: as §1
# [34] = Oral bioavailability in CD rat at 5 mg/kg by LC/MS/MS analysis; assay type: ADME, organism-based; settings: in vivo; in short: as §3
# [35] = Clearance in CD-1 mouse at 1 mg/kg, iv by LC/MS/MS analysis; assay type: ADME, organism-based; design: dose 1 mg/kg, route intravenous; settings: in vivo; in short: as §1
# [36] = Volume of distribution at steady state in CD rat at 1 mg/kg, iv by LC/MS/MS analysis; assay type: ADME, organism-based; design: dose 1 mg/kg, route intravenous; settings: in vivo, read-out: Vdss; in short: as §1
# Chain of Cytochrome P450 2C9 (P11712 whole entry): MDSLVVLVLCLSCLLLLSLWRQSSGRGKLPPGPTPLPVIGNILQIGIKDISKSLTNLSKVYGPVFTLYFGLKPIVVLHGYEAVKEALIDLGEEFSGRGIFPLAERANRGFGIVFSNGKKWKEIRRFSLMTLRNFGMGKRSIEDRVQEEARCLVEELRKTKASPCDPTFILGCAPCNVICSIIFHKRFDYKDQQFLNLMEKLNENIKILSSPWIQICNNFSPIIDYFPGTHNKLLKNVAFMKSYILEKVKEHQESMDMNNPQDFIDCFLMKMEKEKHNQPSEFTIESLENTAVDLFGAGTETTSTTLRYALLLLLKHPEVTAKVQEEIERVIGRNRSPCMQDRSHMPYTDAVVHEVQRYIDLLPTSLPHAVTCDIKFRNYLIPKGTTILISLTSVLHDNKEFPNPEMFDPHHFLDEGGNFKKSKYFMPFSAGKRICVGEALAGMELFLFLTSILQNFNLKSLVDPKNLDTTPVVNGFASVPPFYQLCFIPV
# Chain of Cytochrome P450 2C19 (P33261 whole entry): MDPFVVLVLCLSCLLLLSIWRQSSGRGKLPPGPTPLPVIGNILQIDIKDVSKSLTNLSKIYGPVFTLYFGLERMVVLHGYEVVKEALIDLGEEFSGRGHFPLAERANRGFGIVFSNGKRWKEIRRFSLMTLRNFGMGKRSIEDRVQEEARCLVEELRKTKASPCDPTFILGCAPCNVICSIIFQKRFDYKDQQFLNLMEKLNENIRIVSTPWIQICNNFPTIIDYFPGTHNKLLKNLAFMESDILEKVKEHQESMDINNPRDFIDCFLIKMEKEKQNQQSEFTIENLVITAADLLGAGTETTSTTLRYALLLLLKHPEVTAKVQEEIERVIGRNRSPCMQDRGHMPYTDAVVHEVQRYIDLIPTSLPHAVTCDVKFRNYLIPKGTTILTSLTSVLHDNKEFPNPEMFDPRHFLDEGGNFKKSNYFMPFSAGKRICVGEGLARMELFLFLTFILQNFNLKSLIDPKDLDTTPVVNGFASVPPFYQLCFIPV
# Chain of Cytochrome P450 3A4 (P08684 whole entry): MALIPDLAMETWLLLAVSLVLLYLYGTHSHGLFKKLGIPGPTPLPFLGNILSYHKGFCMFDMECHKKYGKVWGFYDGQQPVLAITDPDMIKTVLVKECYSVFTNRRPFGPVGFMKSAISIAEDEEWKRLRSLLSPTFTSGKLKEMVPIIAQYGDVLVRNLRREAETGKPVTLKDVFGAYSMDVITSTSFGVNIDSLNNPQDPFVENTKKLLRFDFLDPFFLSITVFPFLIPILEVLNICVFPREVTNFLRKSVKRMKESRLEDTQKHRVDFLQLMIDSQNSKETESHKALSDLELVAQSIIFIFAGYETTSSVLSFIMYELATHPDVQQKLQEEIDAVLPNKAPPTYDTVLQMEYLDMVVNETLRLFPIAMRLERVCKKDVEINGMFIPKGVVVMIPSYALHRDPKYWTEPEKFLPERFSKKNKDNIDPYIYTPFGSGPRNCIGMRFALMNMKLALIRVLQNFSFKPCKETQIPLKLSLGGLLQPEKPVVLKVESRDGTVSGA
# Chain of Cytochrome P450 2D6 (P10635 whole entry): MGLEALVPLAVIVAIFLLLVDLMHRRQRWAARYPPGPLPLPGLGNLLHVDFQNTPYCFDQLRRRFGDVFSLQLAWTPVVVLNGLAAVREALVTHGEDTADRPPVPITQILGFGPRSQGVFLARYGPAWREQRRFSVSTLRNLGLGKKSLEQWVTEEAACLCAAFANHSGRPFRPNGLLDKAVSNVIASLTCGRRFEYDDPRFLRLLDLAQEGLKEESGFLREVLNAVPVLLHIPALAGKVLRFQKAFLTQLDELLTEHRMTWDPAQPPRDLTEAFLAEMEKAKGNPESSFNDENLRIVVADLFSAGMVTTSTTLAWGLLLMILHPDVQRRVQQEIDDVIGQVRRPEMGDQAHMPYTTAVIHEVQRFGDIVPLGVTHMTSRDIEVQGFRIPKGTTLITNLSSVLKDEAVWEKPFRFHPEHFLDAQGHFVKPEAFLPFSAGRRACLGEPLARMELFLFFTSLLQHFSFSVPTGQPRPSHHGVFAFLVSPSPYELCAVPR
smiles,measurement,setting,value
O=C(c1nn2c(C(F)(F)F)cc(C3CC3)cc2c1Cl)N1CCN([C@@H]2C[C@H]3C[C@H]3C2)C(=O)C1,EC50,Hepatitis C virus [1],0.1 nM
same,clearance,[2],70 mL/min/kg
same,EC50,Hepatitis C virus [3],0.06 nM
same,EC50,Hepatitis C virus [4],0.7 nM
same,Stability,Hepatocyte [5],Unstable
same,chromatographic logD,[6],6.4
same,Stability,Hepatocyte [7],Unstable
same,EC50,Hepatitis C virus [8],2 nM
same,IC50,[9],4 nM
O=C(c1nn2c(C(F)(F)F)cc(C3CC3)cc2c1Cl)N1CCN([C@H]2C[C@@H]3C[C@@H]3[C@@H]2O)C(=O)C1,clearance,[10],6 mL/min/kg
same,half-life,[11],4 h
same,IC50,Cytochrome P450 1A2,> 20000 nM
same,"fraction unbound at 4 h, 5 µM",[12],0.04
same,"fraction unbound at 4 h, 5 µM",[13],0.06
same,IC50,Cytochrome P450 2D6,> 20000 nM
same,EC50,Hepatitis C virus [1],0.6 nM
same,Vd,[14],0.6 L/kg
same,clearance,[2],25 mL/min/kg
same,"fraction unbound at 4 h, 5 µM",[15],0.09
same,EC50,Hepatitis C virus [3],0.3 nM
same,EC50,Hepatitis C virus [4],5 nM
same,AUC(0-inf),[16],25000 ng·h/mL
same,Stability,Liver microsome [17],Stable
same,half-life,[18],2 h
same,Vd,[19],0.7 L/kg
same,chromatographic logD,[6],4.6
same,clearance,[20],3 mL/min/kg
same,AUC(0-inf),[21],1000 ng·h/mL
same,solubility,[22],310 µg/mL
same,"fraction unbound at 4 h, 5 µM",[23],0.07
same,IC50,Cytochrome P450 2C19,> 20000 nM
same,AUC(0-inf),[24],25000 ng·h/mL
same,Stability,Liver microsome [25],Stable
same,"fraction unbound at 4 h, 5 µM",[26],0.03
same,IC50,Cytochrome P450 3A4,> 20000 nM
same,bioavailability,[27],97%
same,IC50,Cytochrome P450 2C9,> 20000 nM
same,AUC(0-inf),[28],3100 ng·h/mL
same,bioavailability,[29],> 100%
same,EC50,Hepatitis C virus [8],38 nM
same,half-life,[30],0.4 h
same,bioavailability,[31],12%
same,half-life,[32],2 h
same,Vd,[33],0.7 L/kg
same,bioavailability,[34],92%
same,clearance,[35],19 mL/min/kg
same,Vd,[36],2 L/kg
same,IC50,[9],8 nM
